The values that follow come from ChEMBL document CHEMBL3797152, “Minimum structural requirements for cell membrane leakage-mediated anti-MRSA activity of macrocyclic bis(bibenzyl)s” (2016).

The structures appear in SMILES notation. Values after ≈ are worked out from the molar mass of the structure shown. Active and inactive are the calls of the source. The calls are words filed in the database; no cut-off is given here.

Assay [1] concerns Staphylococcus aureus. The experiment in a line: Antimicrobial activity against methicillin-resistant Staphylococcus aureus N315 after 18 to 20 hrs by liquid microdilution method. The class given is functional.
The subject of assay [2] is Staphylococcus aureus. As to the kind of experiment: Antimicrobial activity against methicillin-resistant Staphylococcus aureus OM481 clinical isolate after 18 to 20 hrs by liquid microdilution method. The class given is functional.
Assay [3] concerns Staphylococcus aureus. The experiment in a line: Antimicrobial activity against 2-phenoxyphenol/methicillin-resistant Staphylococcus aureus after 18 to 20 hrs by liquid microdilution method. The class given is functional. (In general: Broth dilution looks for growth in wells or tubes with falling amounts of substance.)
The test system of assay [4] is Staphylococcus aureus. As to the kind of experiment: Bactericidal activity against Staphylococcus aureus N315 cells assessed as reduction of bacterial burden at 4 times MIC up to 24 hrs. The class given is functional, organism-based. Summed up: (§1)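 S. aureus N315 (MRSA strain) survival assay: compound added at 1× or 4× its MIC, with MIC determined by liquid microdilution. Read-out is the number of viable cells remaining over time after addition.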

The subject of assay [5] is Staphylococcus aureus. The experiment in a line: Effect on membrane permeability assessed as decrease in intracellular potassium levels in Staphylococcus aureus N315 cells by ICP-OES analysis. The class given is functional, organism-based.
Assay [6] deals with Staphylococcus aureus. As to the kind of experiment: Bactericidal activity against Staphylococcus aureus N315 cells assessed as reduction of bacterial burden at MIC up to 24 hrs. The class given is functional. The procedure, abridged:
as §1

Assay [7] concerns Staphylococcus aureus. As to the kind of experiment: Increase in cytoplasmic membrane permeability in Staphylococcus aureus N315 cells assessed as efflux of EtBr by fluorescence assay. The class given is functional, organism-based. The procedure, abridged:
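EtBr-loaded S. aureus N315 cells; EtBr release followed as fall in fluorescence (excitation 530 nm, emission 600 nm) after adding test compound.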

In assay [8] the test system is Staphylococcus aureus. As to the kind of experiment: Effect on membrane permeability assessed as increase in intracellular sodium levels in Staphylococcus aureus N315 cells by ICP-OES analysis. The class given is functional, organism-based.
The test system of assay [9] is Staphylococcus aureus. The experiment in a line: Increase in cytoplasmic membrane permeability in Staphylococcus aureus N315 cells assessed as influx of EtBr by fluorescence assay. The class given is functional, organism-based. The procedure, abridged: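 Energized S. aureus N315 cells; EtBr uptake followed as rise in fluorescence (excitation 530 nm, emission 600 nm) immediately after adding test compound.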

One may read the MIC as the least concentration at which growth counts as inhibited. For the compound `Oc1ccc2c(c1)CCc1cccc(c1)-c1cccc(c1)CCc1ccc-2c(O)c1`, the MIC with Staphylococcus aureus [1], against Staphylococcus aureus [2] and against Staphylococcus aureus [3] was 0.5 mg/L (≈ 1.27 µM) each time.
With `Oc1ccc(-c2ccc(CCc3ccccc3)cc2O)c(CCc2ccccc2)c1`, the result in the assay on Staphylococcus aureus [4], in the assay with Staphylococcus aureus [5], in the assay with Staphylococcus aureus [7], in the assay on Staphylococcus aureus [8] and in the assay with Staphylococcus aureus [9] was Active. In the assay on Staphylococcus aureus [6], the Activity is recorded as 3 log10CFU/ml. Moreover, the MIC in the assay on Staphylococcus aureus [1], against Staphylococcus aureus [2] and in the assay with Staphylococcus aureus [3] was 8 mg/L (≈ 20.3 µM) in each case.
On to `Oc1ccccc1Oc1ccccc1`, for which the MIC with Staphylococcus aureus [1] was 8 mg/L (≈ 43 µM); in the assay on Staphylococcus aureus [2], 8 mg/L (≈ 43 µM); in the assay with Staphylococcus aureus [3] it was more than 128 mg/L.
On to `Oc1ccc(CCc2cccc(O)c2)cc1` [LUNULARIN], for which the MIC against Staphylococcus aureus [1], against Staphylococcus aureus [2] and with Staphylococcus aureus [3] was more than 128 mg/L each time.
On to `Oc1ccc(-c2ccccc2O)cc1`, for which the minimum inhibitory concentration (MIC) against Staphylococcus aureus [1], with Staphylococcus aureus [2] and against Staphylococcus aureus [3] was more than 128 mg/L throughout.
For `Oc1ccc2c(c1)CCc1ccc(cc1)Oc1cc(ccc1O)CCc1ccc-2c(O)c1` [RICCARDI C], the MIC with Staphylococcus aureus [1], in the assay on Staphylococcus aureus [2] and in the assay on Staphylococcus aureus [3] was 2 mg/L (≈ 4.71 µM) in each case.
Regarding `Cc1cc(O)ccc1-c1ccc(CCc2ccccc2)cc1O`, the outcome with Staphylococcus aureus [7] and in the assay on Staphylococcus aureus [9] was Active. Besides, the MIC in the assay on Staphylococcus aureus [1], with Staphylococcus aureus [2] and in the assay on Staphylococcus aureus [3] was 16 mg/L (≈ 52.6 µM) throughout.
